Converted amounts (≈) assume the structure as drawn.
Columns and labels:
Format in all cases: functional
Streptococcus pneumoniae [1] = test: Antibacterial activity against efflux-resistant Streptococcus pneumoniae 7701 expressing mefA by broth-microdilution method
Outline: (§1)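 MIC (µg/ml) by broth microdilution following CLSI standards.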

Moraxella catarrhalis = test: Antibacterial activity against Moraxella catarrhalis by broth-microdilution method
Outline: (§2)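 MICs were determined by broth microdilution following CLSI standards and reported in µg/ml.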

Streptococcus pyogenes [2] = test: Antibacterial activity against erythromycin-susceptible Streptococcus pyogenes 19615 by broth-microdilution method; outline: as §2
Streptococcus pyogenes [3] = test: Antibacterial activity against efflux-resistant Streptococcus pyogenes 1323 expressing mefA by broth-microdilution method; outline: as §1
Streptococcus pneumoniae [4] = test: Antibacterial activity against MLSB-resistant Streptococcus pneumoniae 700906 expressing erm by broth-microdilution method; outline: as §1
Streptococcus pneumoniae [5] = test: Antibacterial activity against erythromycin-susceptible Streptococcus pneumoniae 49619 by broth-microdilution method; outline: as §1
Haemophilus influenzae [6] = test: Antibacterial activity against ampicillin-susceptible Haemophilus influenzae by broth-microdilution method
Streptococcus pyogenes [7] = test: Antibacterial activity against MLSB-resistant Streptococcus pyogenes 2912 expressing ermA by broth-microdilution method; outline: as §1
Staphylococcus aureus [8] = test: Antibacterial activity against erythromycin-susceptible Staphylococcus aureus 29213 by broth-microdilution method; conditions: ATCC29213; outline: as §1
Staphylococcus aureus [9] = test: Antibacterial activity against MLSB-resistant Staphylococcus aureus 27660 expressing ermA by broth-microdilution method; outline: as §1
Haemophilus influenzae [10] = test: Antibacterial activity against ampicillin-resistant Haemophilus influenzae 33929 expressing beta-lactamase by broth-microdilution method; outline: as §1
Staphylococcus aureus [11] = test: Antibacterial activity against methicillin-resistant Staphylococcus aureus 33591 by broth-microdilution method; outline: as §1

SMILES | MIC (Streptococcus pneumoniae [1]) [µg/mL] | MIC (Moraxella catarrhalis) [µg/mL] | MIC (Streptococcus pyogenes [2]) [µg/mL] | MIC (Streptococcus pyogenes [3]) [µg/mL] | MIC (Streptococcus pneumoniae [4]) [µg/mL] | MIC (Streptococcus pneumoniae [5]) [µg/mL] | MIC (Haemophilus influenzae [6]) [µg/mL] | MIC (Streptococcus pyogenes [7]) [µg/mL] | MIC (Staphylococcus aureus [8]) [µg/mL] | MIC (Staphylococcus aureus [9]) [µg/mL] | MIC (Haemophilus influenzae [10]) [µg/mL] | MIC (Staphylococcus aureus [11]) [µg/mL]
CC[C@H]1OC(=O)[C@H](C)[C@H]2OC/C(=N\Oc3ccc4ccccc4c3)CCO[C@](C)(C[C@@H](C)C(=O)[C@H](C)[C@H]3NC(=O)O[C@@]31C)[C@H](O[C@@H]1O[C@H](C)C[C@H](N(C)C)[C@H]1O)[C@H]2C | 0.125 (≈ 0.154 µM) | 0.25 (≈ 0.309 µM) | ≤ 0.06 | 0.125 (≈ 0.154 µM) | 0.5 (≈ 0.617 µM) | ≤ 0.06 | 4 (≈ 4.94 µM) | 2 (≈ 2.47 µM) | 0.25 (≈ 0.309 µM) | 0.25 (≈ 0.309 µM) | 8 (≈ 9.88 µM) | 32 (≈ 39.5 µM)
CC[C@H]1OC(=O)[C@H](C)[C@H]2OC/C(=N\Oc3ccccc3)CCO[C@](C)(C[C@@H](C)C(=O)[C@H](C)[C@H]3NC(=O)O[C@@]31C)[C@H](O[C@@H]1O[C@H](C)C[C@H](N(C)C)[C@H]1O)[C@H]2C | – | ≤ 0.06 | ≤ 0.06 | – | 32 (≈ 42.1 µM) | ≤ 0.06 | 2 (≈ 2.63 µM) | 4 (≈ 5.26 µM) | ≤ 0.06 | ≤ 0.06 | 1 (≈ 1.32 µM) | > 64
CC[C@H]1OC(=O)[C@H](C)[C@H]2OC/C(=N\OCc3ccccc3)CCO[C@](C)(C[C@@H](C)C(=O)[C@H](C)[C@H]3NC(=O)O[C@@]31C)[C@H](O[C@@H]1O[C@H](C)C[C@H](N(C)C)[C@H]1O)[C@H]2C | – | ≤ 0.06 | ≤ 0.06 | 0.125 (≈ 0.162 µM) | > 64 | ≤ 0.06 | 2 (≈ 2.58 µM) | 4 (≈ 5.17 µM) | ≤ 0.06 | ≤ 0.06 | 2 (≈ 2.58 µM) | > 64
CC[C@H]1OC(=O)[C@H](C)[C@H]2OC/C(=N\OCCCCCc3ccccc3)CCO[C@](C)(C[C@@H](C)C(=O)[C@H](C)[C@H]3NC(=O)O[C@@]31C)[C@H](O[C@@H]1O[C@H](C)C[C@H](N(C)C)[C@H]1O)[C@H]2C | 0.125 (≈ 0.151 µM) | 0.25 (≈ 0.301 µM) | ≤ 0.06 | 0.125 (≈ 0.151 µM) | 8 (≈ 9.64 µM) | ≤ 0.06 | 4 (≈ 4.82 µM) | 8 (≈ 9.64 µM) | 0.25 (≈ 0.301 µM) | 0.25 (≈ 0.301 µM) | 4 (≈ 4.82 µM) | > 64
CC[C@H]1OC(=O)[C@H](C)[C@H]2OC/C(=N\Oc3ccccc3Cl)CCO[C@](C)(C[C@@H](C)C(=O)[C@H](C)[C@H]3NC(=O)O[C@@]31C)[C@H](O[C@@H]1O[C@H](C)C[C@H](N(C)C)[C@H]1O)[C@H]2C | – | ≤ 0.06 | ≤ 0.06 | – | 32 (≈ 40.3 µM) | ≤ 0.06 | 2 (≈ 2.52 µM) | 4 (≈ 5.04 µM) | ≤ 0.06 | ≤ 0.06 | 2 (≈ 2.52 µM) | 64 (≈ 80.6 µM)
CC[C@H]1OC(=O)[C@H](C)[C@H]2OC/C(=N\OCCCc3ccccc3)CCO[C@](C)(C[C@@H](C)C(=O)[C@H](C)[C@H]3NC(=O)O[C@@]31C)[C@H](O[C@@H]1O[C@H](C)C[C@H](N(C)C)[C@H]1O)[C@H]2C | – | 0.125 (≈ 0.156 µM) | ≤ 0.06 | – | 4 (≈ 4.99 µM) | ≤ 0.06 | 2 (≈ 2.49 µM) | 8 (≈ 9.97 µM) | 0.125 (≈ 0.156 µM) | 0.125 (≈ 0.156 µM) | 2 (≈ 2.49 µM) | > 64
CC[C@H]1OC(=O)[C@H](C)[C@H]2OC/C(=N\OCCCCc3ccccc3)CCO[C@](C)(C[C@@H](C)C(=O)[C@H](C)[C@H]3NC(=O)O[C@@]31C)[C@H](O[C@@H]1O[C@H](C)C[C@H](N(C)C)[C@H]1O)[C@H]2C | 0.125 (≈ 0.153 µM) | 0.25 (≈ 0.306 µM) | ≤ 0.06 | 0.25 (≈ 0.306 µM) | 4 (≈ 4.9 µM) | ≤ 0.06 | 8 (≈ 9.8 µM) | 16 (≈ 19.6 µM) | 0.25 (≈ 0.306 µM) | 0.25 (≈ 0.306 µM) | 4 (≈ 4.9 µM) | 64 (≈ 78.4 µM)
CC[C@H]1OC(=O)[C@H](C)[C@H]2OC/C(=N\Oc3ccc(-c4ccccc4)cc3)CCO[C@](C)(C[C@@H](C)C(=O)[C@H](C)[C@H]3NC(=O)O[C@@]31C)[C@H](O[C@@H]1O[C@H](C)C[C@H](N(C)C)[C@H]1O)[C@H]2C | 0.125 (≈ 0.15 µM) | 1 (≈ 1.2 µM) | ≤ 0.06 | 0.25 (≈ 0.299 µM) | 0.25 (≈ 0.299 µM) | ≤ 0.06 | 8 (≈ 9.57 µM) | 2 (≈ 2.39 µM) | 0.5 (≈ 0.598 µM) | 0.5 (≈ 0.598 µM) | 8 (≈ 9.57 µM) | 16 (≈ 19.1 µM)
CC[C@H]1OC(=O)[C@H](C)[C@H]2OC/C(=N\Oc3cccc(-c4ccccc4)c3)CCO[C@](C)(C[C@@H](C)C(=O)[C@H](C)[C@H]3NC(=O)O[C@@]31C)[C@H](O[C@@H]1O[C@H](C)C[C@H](N(C)C)[C@H]1O)[C@H]2C | – | 0.125 (≈ 0.15 µM) | ≤ 0.06 | 0.125 (≈ 0.15 µM) | 2 (≈ 2.39 µM) | ≤ 0.06 | 4 (≈ 4.78 µM) | 4 (≈ 4.78 µM) | 0.125 (≈ 0.15 µM) | 0.125 (≈ 0.15 µM) | 4 (≈ 4.78 µM) | 4 (≈ 4.78 µM)
CC[C@H]1OC(=O)[C@H](C)[C@H]2OC/C(=N\Oc3cccc(Cl)c3)CCO[C@](C)(C[C@@H](C)C(=O)[C@H](C)[C@H]3NC(=O)O[C@@]31C)[C@H](O[C@@H]1O[C@H](C)C[C@H](N(C)C)[C@H]1O)[C@H]2C | – | ≤ 0.06 | ≤ 0.06 | – | 8 (≈ 10.1 µM) | ≤ 0.06 | 2 (≈ 2.52 µM) | 1 (≈ 1.26 µM) | ≤ 0.06 | ≤ 0.06 | 2 (≈ 2.52 µM) | 32 (≈ 40.3 µM)
CC[C@H]1OC(=O)[C@H](C)[C@H]2OC/C(=N\OCCc3ccccc3)CCO[C@](C)(C[C@@H](C)C(=O)[C@H](C)[C@H]3NC(=O)O[C@@]31C)[C@H](O[C@@H]1O[C@H](C)C[C@H](N(C)C)[C@H]1O)[C@H]2C | – | ≤ 0.06 | ≤ 0.06 | 0.125 (≈ 0.159 µM) | 16 (≈ 20.3 µM) | ≤ 0.06 | 2 (≈ 2.54 µM) | 8 (≈ 10.2 µM) | 0.125 (≈ 0.159 µM) | 0.125 (≈ 0.159 µM) | 2 (≈ 2.54 µM) | > 64
CC[C@H]1OC(=O)[C@H](C)[C@H]2OC/C(=N\Oc3cccnc3)CCO[C@](C)(C[C@@H](C)C(=O)[C@H](C)[C@H]3NC(=O)O[C@@]31C)[C@H](O[C@@H]1O[C@H](C)C[C@H](N(C)C)[C@H]1O)[C@H]2C | 0.125 (≈ 0.164 µM) | ≤ 0.06 | ≤ 0.06 | 0.25 (≈ 0.329 µM) | 16 (≈ 21 µM) | 0.125 (≈ 0.164 µM) | 1 (≈ 1.31 µM) | 4 (≈ 5.26 µM) | 0.125 (≈ 0.164 µM) | 0.125 (≈ 0.164 µM) | 1 (≈ 1.31 µM) | > 64
CC[C@H]1OC(=O)[C@H](C)[C@H]2OC/C(=N\Oc3ccccc3-c3ccccc3)CCO[C@](C)(C[C@@H](C)C(=O)[C@H](C)[C@H]3NC(=O)O[C@@]31C)[C@H](O[C@@H]1O[C@H](C)C[C@H](N(C)C)[C@H]1O)[C@H]2C | 0.5 (≈ 0.598 µM) | 0.5 (≈ 0.598 µM) | ≤ 0.06 | 0.5 (≈ 0.598 µM) | 16 (≈ 19.1 µM) | ≤ 0.06 | 8 (≈ 9.57 µM) | 16 (≈ 19.1 µM) | 0.5 (≈ 0.598 µM) | 0.5 (≈ 0.598 µM) | 8 (≈ 9.57 µM) | 16 (≈ 19.1 µM)
CC[C@H]1OC(=O)[C@H](C)[C@H]2OC/C(=N\Oc3ccc(Cl)cc3)CCO[C@](C)(C[C@@H](C)C(=O)[C@H](C)[C@H]3NC(=O)O[C@@]31C)[C@H](O[C@@H]1O[C@H](C)C[C@H](N(C)C)[C@H]1O)[C@H]2C | – | ≤ 0.06 | ≤ 0.06 | – | 16 (≈ 20.1 µM) | ≤ 0.06 | 4 (≈ 5.04 µM) | 2 (≈ 2.52 µM) | ≤ 0.06 | ≤ 0.06 | 4 (≈ 5.04 µM) | > 64
CC[C@H]1OC(=O)[C@H](C)[C@H]2OC/C(=N/OCc3ccccc3)CCO[C@](C)(C[C@@H](C)C(=O)[C@H](C)[C@H]3NC(=O)O[C@@]31C)[C@H](O[C@@H]1O[C@H](C)C[C@H](N(C)C)[C@H]1O)[C@H]2C | 0.125 (≈ 0.162 µM) | 0.125 (≈ 0.162 µM) | ≤ 0.06 | 0.25 (≈ 0.323 µM) | > 64 | ≤ 0.06 | 8 (≈ 10.3 µM) | 64 (≈ 82.7 µM) | 0.5 (≈ 0.646 µM) | 0.5 (≈ 0.646 µM) | 16 (≈ 20.7 µM) | > 64
CC[C@H]1OC(=O)[C@H](C)[C@@H](O[C@H]2C[C@@](C)(OC)[C@@H](O)[C@H](C)O2)[C@H](C)[C@@H](O[C@@H]2O[C@H](C)C[C@H](N(C)C)[C@H]2O)[C@](C)(O)C[C@@H](C)C(=O)[C@H](C)[C@@H](O)[C@]1(C)O [ERYTHROMYCIN] | 4 (≈ 5.45 µM) | 0.13 (≈ 0.177 µM) | 0.015 (≈ 0.0204 µM) | 16 (≈ 21.8 µM) | > 64 | ≤ 0.06 | 4 (≈ 5.45 µM) | > 64 | 0.5 (≈ 0.681 µM) | > 64 | 4 (≈ 5.45 µM) | > 64
